The target of one assay is T1, Rhizopuspepsin (Rhizopus microsporus var. chinensis, UniProt P06026).
T1 sequence (P06026 whole entry): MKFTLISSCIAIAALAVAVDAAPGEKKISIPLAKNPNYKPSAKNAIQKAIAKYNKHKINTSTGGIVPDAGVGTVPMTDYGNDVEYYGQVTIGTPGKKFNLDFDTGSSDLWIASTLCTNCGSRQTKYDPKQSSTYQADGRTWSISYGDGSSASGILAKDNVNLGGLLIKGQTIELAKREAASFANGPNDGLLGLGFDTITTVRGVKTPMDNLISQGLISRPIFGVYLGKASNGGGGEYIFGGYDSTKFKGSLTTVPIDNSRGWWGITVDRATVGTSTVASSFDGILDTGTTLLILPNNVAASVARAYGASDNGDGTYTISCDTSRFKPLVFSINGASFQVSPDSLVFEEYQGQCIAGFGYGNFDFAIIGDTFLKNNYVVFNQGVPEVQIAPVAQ
Put plainly: Inhibition of rhizopuspepsin. In short, it runs like this:
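IC50 came from several inhibitor concentrations and was converted to Ki by the Cha equation, assuming competitive inhibition.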

A further assay concerns the target Pepsin A (Sus scrofa, UniProt P00791). Put plainly: The compound was tested for inhibition of porcine pepsin.
The next assay is filed under the species Mus musculus. Put plainly: The compound was tested for inhibition of mouse submaxillary renin. It is filed as functional. In outline:
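Mouse submaxillary gland renin was run like the human kidney renin assay: synthetic tetradecapeptide substrate, fluorometric read-out, pH 7.20 citrate/phosphate, 37 °C. Ki came from a competitive inhibition fit.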

The target in assay [1] is T2, Renin (Homo sapiens, UniProt P00797).
T2 sequence (P00797 whole entry): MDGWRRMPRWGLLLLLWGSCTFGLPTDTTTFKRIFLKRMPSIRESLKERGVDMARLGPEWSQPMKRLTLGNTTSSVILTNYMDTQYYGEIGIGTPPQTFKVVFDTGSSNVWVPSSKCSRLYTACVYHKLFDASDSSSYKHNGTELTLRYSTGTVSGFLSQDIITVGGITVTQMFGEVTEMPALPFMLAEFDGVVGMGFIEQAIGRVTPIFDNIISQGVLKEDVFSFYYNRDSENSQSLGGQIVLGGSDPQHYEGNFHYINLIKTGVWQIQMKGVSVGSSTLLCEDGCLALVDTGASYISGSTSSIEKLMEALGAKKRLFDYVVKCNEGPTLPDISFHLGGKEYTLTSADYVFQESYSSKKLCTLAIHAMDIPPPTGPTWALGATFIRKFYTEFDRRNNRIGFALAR
Description: Inhibition of human kidney renin. In outline: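 Fluorometric assay with a synthetic tetradecapeptide substrate, pH 7.20 citrate/phosphate, 37 °C. Ki obtained by fitting to a competitive inhibition equation, sometimes from data pooled across two independent experiments. Reproducible within ±20%.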

Assay [2] deals with T2, Renin. Put plainly: Inhibition of human plasma renin. It is filed as cell-free. In outline: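 Renin in reconstituted lyophilized human plasma (high- or low-renin lots), acting on endogenous angiotensinogen. Angiotensin I was measured by radioimmunoassay at pH 7.4 phosphate, 37 °C, with 8-hydroxyquinoline or PMSF as angiotensinase inhibitor. Inhibitor stocks were 1.00×10⁻³ M in methanol or acetic acid. IC50 taken from several concentrations bracketing it.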

In a further assay the target is Renin (Canis familiaris). Put plainly: Inhibition of Renin.

Residues, ends and D or L forms follow the SMILES beside them. A value given as a limit tells only on which side of the number the result lay.

From ChEMBL document CHEMBL1122863, “Renin inhibitors. Syntheses of subnanomolar, competitive, transition-state analogue inhibitors containing a novel analogue of statine” (J Med Chem, 1985) come the findings set out here.

Pepsin A, sequence (P00791 whole entry): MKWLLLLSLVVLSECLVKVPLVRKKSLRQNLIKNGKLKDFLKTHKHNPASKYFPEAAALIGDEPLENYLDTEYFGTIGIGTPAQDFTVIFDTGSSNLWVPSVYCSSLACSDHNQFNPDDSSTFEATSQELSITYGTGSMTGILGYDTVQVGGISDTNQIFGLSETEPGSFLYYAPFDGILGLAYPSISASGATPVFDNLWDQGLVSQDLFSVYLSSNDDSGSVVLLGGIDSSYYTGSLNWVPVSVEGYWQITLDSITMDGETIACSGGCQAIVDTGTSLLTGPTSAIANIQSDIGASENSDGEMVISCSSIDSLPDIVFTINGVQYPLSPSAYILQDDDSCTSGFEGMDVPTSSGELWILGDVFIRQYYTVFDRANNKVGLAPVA

Regarding `CC(C)CC(=O)N[C@@H](Cc1c[nH]cn1)C(=O)N1CCC[C@H]1C(=O)N[C@@H](Cc1ccccc1)C(=O)N[C@@H](Cc1c[nH]cn1)C(=O)N[C@@H](CC1CCCCC1)C(O)CC(=O)N[C@@H](CC(C)C)C(=O)N[C@@H](Cc1ccccc1)C(N)=O` (some centres not stated) (HELM PEPTIDE1{[CC(C)CC(=O)[*:2]].H.P.F.H.[O=C(CC(O)[C@H](CC1CCCCC1)N[*:1])[*:2]].L.F.[am]}$$$$V2.0), the Ki – broadly, a measure of affinity in units of concentration, obtained from inhibition or displacement – worked out at 230 nM at Rhizopuspepsin, 28 nM on Pepsin A and 2.1 nM in the assay listed under Mus musculus.
Take `CCOC(=O)N[C@@H](Cc1ccccc1)C(=O)N[C@@H](Cc1c[nH]cn1)C(=O)N[C@@H](CC1CCCCC1)[C@@H](O)CC(=O)N[C@@H](CC(C)C)C(=O)N[C@@H](Cc1ccccc1)C(N)=O` (HELM PEPTIDE1{[CCOC(=O)[*:2]].F.H.[O=C(C[C@H](O)[C@H](CC1CCCCC1)N[*:1])[*:2]].L.F.[am]}$$$$V2.0): the inhibitory constant (Ki) on Renin [1] amounted to 0.52 nM. The IC50 (in general, the point on the concentration scale where inhibition reaches its midpoint) against Renin [2] was 0.76 nM; against Renin (Canis familiaris) it was 9.5 nM.
Taken in the same sequence, the figures for `CC(C)C[C@H](NC(=O)C[C@H](O)[C@H](Cc1ccccc1)NC(=O)[C@H](Cc1c[nH]cn1)NC(=O)COc1ccccc1)C(=O)N[C@@H](Cc1ccccc1)C(N)=O` were 580 nM, more than 1000 nM and more than 1000 nM.
For `CC(C)C[C@H](NC(=O)C[C@H](O)[C@H](CC1CCCCC1)NC(=O)[C@H](Cc1c[nH]cn1)NC(=O)[C@H](Cc1ccccc1)NC(=O)OC(C)(C)C)C(=O)N[C@@H](Cc1ccccc1)C(N)=O` (HELM PEPTIDE1{[CC(C)(C)OC(=O)[*:2]].F.H.[O=C(C[C@H](O)[C@H](CC1CCCCC1)N[*:1])[*:2]].L.F.[am]}$$$$V2.0), in that order: 0.88 nM, 2.2 nM and 13 nM.
Molecule `CC(C)C[C@H](NC(=O)C[C@H](O)[C@H](CC1CCCCC1)NC(=O)[C@H](Cc1c[nH]cn1)NC(=O)COc1ccccc1)C(=O)N[C@@H](Cc1ccccc1)C(N)=O` displayed a Ki at Renin [1] of 14 nM. The IC50 at Renin [2] was 1000 nM; at Renin (Canis familiaris) it was more than 1000 nM.
At Renin [1], `CC(C)C[C@H](NC(=O)C[C@H](O)[C@H](CC(C)C)NC(=O)[C@H](Cc1c[nH]cn1)NC(=O)COc1ccccc1)C(=O)N[C@@H](Cc1ccccc1)C(N)=O` (HELM PEPTIDE1{[O=C(COc1ccccc1)[*:2]].H.[CC(C)C[C@H](N[*:1])[C@@H](O)CC(=O)[*:2]].L.F.[am]}$$$$V2.0) came in with a Ki of 4100 nM.
Regarding `CC(C)CC(=O)N[C@@H](Cc1c[nH]cn1)C(=O)N1CCC[C@H]1C(=O)N[C@@H](Cc1ccccc1)C(=O)N[C@@H](Cc1c[nH]cn1)C(=O)N[C@@H](CC(C)C)[C@@H](O)CC(=O)N[C@@H](CC(C)C)C(=O)N[C@@H](Cc1ccccc1)C(N)=O` (HELM PEPTIDE1{[CC(C)CC(=O)[*:2]].H.P.F.H.[CC(C)C[C@H](N[*:1])[C@@H](O)CC(=O)[*:2]].L.F.[am]}$$$$V2.0), the figures for the Ki on Rhizopuspepsin, at Pepsin A and in the assay listed under Mus musculus were 200 nM, 27 nM and 14 nM, respectively.
With `CC(C)C[C@H](NC(=O)C[C@H](O)[C@H](CC1CCCCC1)NC(=O)[C@H](Cc1c[nH]cn1)NC(=O)[C@H](Cc1ccccc1)NC(=O)OC(C)C)C(=O)N[C@@H](Cc1ccccc1)C(N)=O` (HELM PEPTIDE1{[CC(C)OC(=O)[*:2]].F.H.[O=C(C[C@H](O)[C@H](CC1CCCCC1)N[*:1])[*:2]].L.F.[am]}$$$$V2.0), the Ki on Renin [1] was found to be 1.1 nM. Further, the IC50 at Renin [2] was found to be 5.1 nM; against Renin (Canis familiaris) it was 20 nM.
